# Compound activity from PubChem.
# Shown are actives, neighbours in structure and some others; about 3.1% of the full set was active somewhere.
# Hsp70 activator = Hsp70 transcriptional activators, primary screen, cell-based, HeLa, Hsp70 promoter luciferase, luminescence, 10 µM; activation, % at 10 µM; 200,000 compounds, 0.04% hits; HeLa Hsp70 promoter luciferase reporter; scaled: vehicle 0, proteasome-inhibitor control 100%; AID 1203, 2008;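 active means activation above the mean across all tested compounds plus 3 SD, cutoff set per campaign, cut at about 5.5% in these data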;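 further: 100% = MG132 at 30 µM as the positive control and 0% = DMSO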
# TbHK1 inh = Trypanosoma brucei hexokinase 1 inhibitors, primary screen, biochemical, G6PDH-coupled NADH absorbance, MLSCN library. hexokinase 1 [Trypanosoma brucei]. recombinant TbHK1, G6PDH-coupled NADH A340. inhibition, % at 10 µM. 220,000 compounds, 0.11% hits. AID 1430, 2008;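 active means inhibition of 50% or more in the single-dose primary screen; inactive means inhibition below 50%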
# HSF-1 act = HSF-1 activators, primary screen, NIH3T3-HGL cells, MG132 stress, luminescence, single point; NIH3T3-HGL HSF-1 luciferase reporter, 8 h; 100% = twice DMSO control signal; activation, % at 9 µM; 300,000 compounds, 1.7% hits; AID 504408, 2011;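 active means mean replicate activation of at least 50% with a set share of replicates each reaching 50%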;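 further: 0% = median of the neutral control wells and 100% = twice that signal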
# HSF1 inh = HSF1 inhibitors in luciferase reporter cells, primary screen, cell-based, NIH3T3, luminescence | NIH3T3-HGL HSE-luciferase, MG132-induced, luminescence 8 h; hits give low values | activity change, negative = inhibition, % at 7.5 µM (by protocol) | 300,000 compounds, 0.77% hits;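 active means more than half of replicate wells show activity change below -50%, luminescence cut by over half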;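 further: luciferase reports HSF-1 transcriptional activity via heat shock element; 0% = median of DMSO wells and -100% = zero luminescence signal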
# HSP90 inh = HSP90 inhibitors, primary screen, cell lysate, luminescence; Rabbit reticulocyte lysate, luciferase refolding luminescence, 3 h; AID 1789, 2009; inhibition, % at 5.6 µM; 290,000 compounds, 0.91% hits; Heat shock protein HSP 90 (rabbit reticulocyte lysate; luciferase refolding);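 active means inhibition above the screen-wide mean plus 3 SD, computed separately per campaign, cut at about 16% in these data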;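 further: 0% = DMSO wells and 100% = 60 µM geldanamycin wells; inhibitors lower the luminescence because luciferase stays unfolded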
# HKDC1 inhibitor = HKDC1 hexokinase inhibitors, primary screen, biochemical, fluorescence, uHTS; Q2TB90; recombinant HKDC1, G6PDH/diaphorase resazurin coupled fluorescence; inhibition, % at 20 µM; 340,000 compounds, 0.16% hits; AID 493160, 2011;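 active means inhibition above about 35% when tested at 20 µM, limit read from the data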;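 further: plate controls were DMSO wells with enzyme for no effect and DMSO wells lacking enzyme for full effect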
# Target sequence (Q2TB90 whole entry, looked up): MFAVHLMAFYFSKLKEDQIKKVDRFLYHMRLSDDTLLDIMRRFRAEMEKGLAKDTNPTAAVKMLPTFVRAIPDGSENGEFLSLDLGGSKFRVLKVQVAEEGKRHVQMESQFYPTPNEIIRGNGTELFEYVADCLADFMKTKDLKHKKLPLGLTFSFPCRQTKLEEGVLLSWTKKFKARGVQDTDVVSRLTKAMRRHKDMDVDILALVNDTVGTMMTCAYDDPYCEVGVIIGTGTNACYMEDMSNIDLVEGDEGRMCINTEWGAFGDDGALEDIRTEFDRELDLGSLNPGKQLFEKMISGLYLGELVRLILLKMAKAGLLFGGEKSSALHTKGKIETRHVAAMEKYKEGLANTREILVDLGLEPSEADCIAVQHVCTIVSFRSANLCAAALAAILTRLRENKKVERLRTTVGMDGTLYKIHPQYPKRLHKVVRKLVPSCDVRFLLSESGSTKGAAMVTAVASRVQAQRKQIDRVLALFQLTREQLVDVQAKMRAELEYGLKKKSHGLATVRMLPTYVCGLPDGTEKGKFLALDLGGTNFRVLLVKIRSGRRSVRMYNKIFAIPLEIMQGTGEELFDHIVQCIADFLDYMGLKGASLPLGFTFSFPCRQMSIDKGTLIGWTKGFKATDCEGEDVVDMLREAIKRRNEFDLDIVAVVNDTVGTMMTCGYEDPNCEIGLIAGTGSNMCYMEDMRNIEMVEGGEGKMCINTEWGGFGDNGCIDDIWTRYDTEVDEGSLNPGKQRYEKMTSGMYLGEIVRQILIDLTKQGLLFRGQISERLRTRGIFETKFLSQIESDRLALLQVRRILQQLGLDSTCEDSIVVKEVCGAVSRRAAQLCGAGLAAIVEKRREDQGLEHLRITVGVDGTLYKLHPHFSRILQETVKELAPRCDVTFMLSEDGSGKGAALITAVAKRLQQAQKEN
#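 Incubation: 90 min at room temperature in dark / Material: recombinant HKDC1 (HK5) hexokinase enzyme, produced in-house / Quantity: enzyme 5 µg/mL final / Compound: one dose of 20 µM, 1% DMSO / Reagent: glucose and ATP substrates / Buffer or medium: Tris pH 8.0 buffer with MgCl2, Tween-20, BSA, BME / Technique: resorufin fluorescence at 613 nm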
# Starred values were filed as active, the others as inactive; i = inactive; ? = inconclusive; . = no result shown.
SMILES,Hsp70 activator,TbHK1 inh,HSF-1 act,HSF1 inh,HSP90 inh,HKDC1 inhibitor
O=C(c1ccc(-c2nnc(Nc3cccc(Cl)c3)c3ccccc23)cc1)N1C[C@H]2C[C@H](C1)c1cccc(=O)n1C2,-0.5,-25.9,25.2,1.4,3.2,16.9
COc1cccc(CNC(=O)Cn2c(=O)c3cccn3c3ccccc32)c1,.,.,-88.7,-86.0*,-0.7,-4.5
O=C(COC(=O)/C=C/c1ccc(Cl)cc1Cl)NCC1CCCO1 (centres undefined),.,.,.,.,.,5.4
CC(OC(=O)c1nsc(Cl)c1Cl)C(=O)NCc1ccc2c(c1)OCO2 (centres undefined),0.0,-4.2,-87.8,-84.8*,-0.6,-10.0
CSCCOC(=O)C1=C(C)NC(=O)NC1c1ccc2c(c1)OCO2 (centres undefined),.,.,56.2*,23.0,9.5,-0.9
CC(C)N(Cc1cn[nH]c1-c1ccc(-c2ccccc2)cc1)Cc1nccn1C,-0.3,4.9,58.9*,28.5,-2.3,-5.7
CN(CC(=O)Nc1c(Cl)cccc1Cl)C(=O)C1CSC2(C)CCC(=O)N12 (centres undefined),.,.,-9.4,-6.4,.,-4.8
CCOCCCNC(=O)c1cc(C)nn1-c1ccccc1,-0.3,6.4,-78.3,-72.1*,-5.7,-3.5
COc1ccc(OC)c(NC(=O)CSCC(=O)O)c1,0.5,-1.8,-92.0,-90.0*,3.0,-2.2
O=C(O)C1C2OC3C(OC(=O)C31)C2Br (centres undefined),.,.,.,.,.,-5.6
O=C(Nc1cccc2c1CCCC2)c1ccc(Cl)c([N+](=O)[O-])c1,0.1,25.9,13.3,0.5,-4.4,-10.3
O=[N+]([O-])c1ccc(O)c(C=Nc2cccc3ccccc23)c1,.,.,4.6,1.4,8.5,16.7
COc1ccc(C2CC(C)(c3ccc(OC)cc3)Nc3ccccc3N2)cc1 (centres undefined),.,-8.7,58.1*,37.8,-3.6,1.9
CCOC(=O)c1c(S(=O)(=O)NCC(=O)Nc2cc(C)ccc2OC)c(C)n(C)c1C,.,.,13.2,-2.1,-1.3,-2.4
Cc1[nH]n(-c2ccccc2)c(=S)c1C=Nc1cccc([N+](=O)[O-])c1,-0.2,-3.3,-66.8,-59.5*,0.8,2.4
CCCCc1ccc(-c2ccc(Br)cc2)nc1,-0.1,-1.7,57.8*,21.3,2.5,-4.1
COc1ccc(N2C(=O)CC(NNc3ncc(Cl)cc3Cl)C2=O)cc1 (centres undefined),-0.4,-9.4,-69.5,-59.9*,6.7,-3.8
Cc1ccc(C(=O)Nc2ccc3nc(C)sc3c2)s1,0.0,-2.2,56.1*,32.6,-2.4,-2.1
Cc1[nH]c(C)c(C(=O)/C=C/c2ccc([N+](=O)[O-])cc2)c1C,.,.,69.7*,32.9,8.8,-4.9
CC1CC(C)CN(S(=O)(=O)c2ccc(C(=O)N(C)Cc3ccccc3)cc2)C1 (centres undefined),.,.,.,.,.,0.5
c1ccc(N2CCN(c3nc4cc5c(cc4s3)OCO5)CC2)cc1,0.3,-4.5,71.9*,48.0,0.7,-3.2
OCC(CO)c1cnnc2ccccc12,.,.,.,.,.,-1.6
CN(C)C(CNc1ccc(C(F)(F)F)cc1[N+](=O)[O-])c1ccccc1 (centres undefined),.,.,16.3,-0.3,4.7,-2.8
CCOC(=O)C(=Cc1ccc(-n2cncn2)cc1)C(=O)OCC,1.6,-1.9,126.9*,98.0,-1.2,-5.9
Cc1cccc(C)c1NC(=O)c1nc(S(=O)(=O)Cc2ccccc2)ncc1Cl,.,.,596.2*,i,3.3,1.9
SMILES,Hsp70 activator,TbHK1 inh,HSF-1 act,HSF1 inh,HSP90 inh,HKDC1 inhibitor
Cc1cc(/C=C2/NC(=O)N(Cc3ccccc3F)C2=O)c(C)n1C,-0.1,-9.9,14.4,7.7,-1.5,-8.3
CC[C@@]1(O)C(=O)OCc2c1cc1n(c2=O)Cc2cc3c(N)cccc3nc2-1,.,-35.5,50.4*,23.1,.,23.6
CCOc1ccccc1N1CCN(Cc2cccc(OC)c2O)CC1,0.1,-3.8,?,43.6,-2.3,14.2
CC(C)(C)OC(=O)C[C@@H]1C/C=C\C[C@@H](CC(=O)N[C@H](CO)Cc2ccccc2)C(=O)N2CCC[C@H]2COC1=O,.,.,.,.,.,-5.9
CCC1CCCCN1C(=O)c1cc2c(=O)n3cccc(C)c3nc2s1 (centres undefined),.,.,-68.1,-64.2*,-0.3,13.6
O=C(O)CCCNC(=O)C(c1ccccc1)c1ccccc1,0.1,0.1,-9.4,-3.4,-1.8,-13.2
O=C(OCC(=O)N1CCN(C(=O)c2ccco2)CC1)c1sc2cc(F)ccc2c1Cl,-0.3,3.4,-65.6,-54.7*,-1.5,-1.3
O=C(CSc1nnc(NC(=O)C2CC2)s1)NCc1ccccc1Cl,.,.,13.9,-7.7,-1.2,10.1
CCC1CCC/C1=N\NC(=O)c1ccccc1C (centres undefined),.,.,18.3,8.1,.,-3.3
Cc1occc1C(=O)Nc1cc(C(F)(F)F)ccc1Cl,-0.1,-3.0,-71.2,-65.3*,-2.7,1.4
CC(=O)N/C(=N/c1nc(C)cc(C)n1)Nc1ccc(NC(C)=O)cc1,0.0,-10.7,1.3,-1.3,-1.1,-4.6
Cc1[nH]nc(-c2cccnc2)c1N=NN(C)C,.,.,.,.,.,0.9
CC(=O)c1c(C)oc2c1cc(O)c1ccccc12,.,-22.3,-8.1,5.5,1.3,7.1
Cc1cccc(NC(=S)N(CCN(C)C)C(C)c2cccnc2)c1 (centres undefined),-0.3,-3.2,60.1*,23.1,4.7,0.6
COc1cccc(NC(=O)COc2ccccc2C(N)=O)c1,0.7,3.2,71.2*,27.0,0.5,-7.9
COc1ccccc1-n1ccnc(SCC(=O)NCc2ccccc2)c1=O,.,.,-65.8,-54.7*,.,-5.0
CNC(=O)Cn1nc(C)c2ccccc2c1=O,-0.2,-3.9,-82.4,-78.3*,2.9,-14.7
Cc1ccc(NC(=O)COC(=O)C2CCN(c3ccc(C(F)(F)F)cn3)CC2)cc1,.,.,.,.,.,3.4
COc1ccc(NC(=O)c2ccco2)cc1N,-0.1,-4.1,-63.1,-56.7*,-2.6,10.7
Cc1cc(NC(=O)c2ccc3nc(C)sc3c2)no1,-0.3,-0.4,-73.3,-66.9*,0.3,-0.3
CCSc1nc(C)nc2sc(C)c(C)c12,.,-6.6,-15.7,-4.3,-1.2,0.5
CCN(C[C@H]1N[C@@](CC)(C(=O)OC)[C@H]2C(=O)N(Cc3ccccc3)C(=O)[C@@H]12)S(=O)(=O)c1ccc(OC(F)(F)F)cc1,.,.,.,.,.,-0.6
